Screening results (PubChem BioAssay)
Kir21 block: inhibitors of mouse Kir2.1 inward-rectifier potassium channel | HEK293-Kir2.1, FluxOR thallium flux fluorescence; hits give low values | B-score at 10 µM | Inward rectifier potassium channel 2 (Mus musculus), P35561 | AID 1672, 2009 | hit rate 0.85% among 310,000;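 active = fluorescence ratio B-score at or below minus 3 SD of library scores, with starting-brightness B-score within 2 SD, cut at about -4.2 in these data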;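 also: channel flux triggered by added potassium and thallium sulfate stimulus; B-score of peak minus minimum fluorescence over baseline after thallium stimulus; more negative B-score means stronger Kir2.1 block with less thallium influx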
TRPC4 block: inhibitors of mouse TRPC4 channel, primary screen, Fluo4 calcium, HEK293 TRPC4beta/mu-opioid cells; Short transient receptor potential channel 4 (Mus musculus), Q9QUQ5; DAMGO-evoked Fluo4 calcium flux; hits give low values; B-score at 10 µM; hit rate 0.39% among 300,000; AID 2247, 2010;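 active = B-score over 3 SD under the library average, no early fluorescence shift, positive overall ratio signal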
Target sequence (Q9QUQ5 whole entry, looked up): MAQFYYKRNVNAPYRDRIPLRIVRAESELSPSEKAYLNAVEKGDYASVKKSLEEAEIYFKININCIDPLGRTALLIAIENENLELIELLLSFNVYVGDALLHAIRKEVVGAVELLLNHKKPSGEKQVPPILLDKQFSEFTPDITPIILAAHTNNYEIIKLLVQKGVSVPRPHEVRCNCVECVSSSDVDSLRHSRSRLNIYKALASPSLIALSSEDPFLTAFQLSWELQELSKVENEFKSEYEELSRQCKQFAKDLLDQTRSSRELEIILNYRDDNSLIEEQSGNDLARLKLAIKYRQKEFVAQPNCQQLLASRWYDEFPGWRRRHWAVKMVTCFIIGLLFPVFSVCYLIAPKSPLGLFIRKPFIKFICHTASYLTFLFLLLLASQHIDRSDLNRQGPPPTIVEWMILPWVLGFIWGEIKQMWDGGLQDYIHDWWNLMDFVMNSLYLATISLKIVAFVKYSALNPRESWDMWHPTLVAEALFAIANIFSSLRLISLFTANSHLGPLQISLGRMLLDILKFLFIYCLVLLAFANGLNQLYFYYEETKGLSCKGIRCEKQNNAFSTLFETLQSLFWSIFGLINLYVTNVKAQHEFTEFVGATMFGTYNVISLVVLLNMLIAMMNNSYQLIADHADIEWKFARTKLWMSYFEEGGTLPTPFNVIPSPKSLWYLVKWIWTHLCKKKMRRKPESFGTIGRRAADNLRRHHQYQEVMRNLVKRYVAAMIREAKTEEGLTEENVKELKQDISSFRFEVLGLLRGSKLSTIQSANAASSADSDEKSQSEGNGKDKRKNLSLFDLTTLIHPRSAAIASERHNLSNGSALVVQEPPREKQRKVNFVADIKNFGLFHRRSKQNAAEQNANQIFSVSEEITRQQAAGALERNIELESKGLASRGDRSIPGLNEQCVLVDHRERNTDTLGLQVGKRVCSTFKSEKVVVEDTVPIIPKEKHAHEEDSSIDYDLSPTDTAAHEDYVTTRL
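System: stable TRPC4beta/mu-opioid receptor HEK293 cells; Dosing: single-point compound dosing; Measured by: Fluo4 Ca2+ flux fluorescence; Read-out basis: per-well B score of integrated baseline-normalized Fluo4 ratio.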
TRPC6 inhibitor: mouse TRPC6 channel inhibitors, primary screen, cell-based, HEK293, membrane potential dye | Short transient receptor potential channel 6 (Mus musculus), Q61143 | ACh-evoked depolarization; hits give low values | hit rate 1.1% among 310,000 | B-score at 10 µM;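 active = B-score under library mean minus 3 SD, initial fluorescence not abnormally high, positive integrated signal ratio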;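 also: B-score derived from integrated fluorescence ratio over the kinetic read; more negative B-score means stronger inhibition of depolarization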
TRPC4 PAM: positive allosteric modulators of TRPC4, primary screen, cell-based, mouse TRPC4beta, HEK293 mu-opioid, Fluo-4 calcium; Short transient receptor potential channel 4 (Mus musculus), Q9QUQ5; DAMGO EC20, Fluo-4 Ca2+ flux; hits give high values; B-score at 10 µM; hit rate 0.42% among 310,000;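 active = B-score of calcium response area above 5 SD of library B-scores, with initial fluorescence ratio within 5 SD of library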;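 also: B-score of integrated fluorescence ratio over time as area under calcium response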
TRPC6 act: mouse TRPC6 channel activators, primary screen, cell-based, HEK293, membrane potential dye; hit rate 0.13% among 310,000; Short transient receptor potential channel 6 (Mus musculus), Q61143; HEK293-TRPC6 membrane potential dye fluorescence; hits give high values; B-score at 10 µM;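 active = B-score of the integrated fluorescence ratio above library mean plus 3 SD, and starting fluorescence ratio within library mean plus 5 SD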;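 also: higher score means more depolarization so channel activation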
TRPC4 act: activators of mouse TRPC4 channel, primary screen, Fluo4 calcium, HEK293 TRPC4beta/mu-opioid cells; hit rate 0.49% among 310,000; AID 2237, 2010; Short transient receptor potential channel 4 (Mus musculus), Q9QUQ5; B-score at 10 µM; Fluo4 calcium fluorescence; hits give high values;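 active = B-score above 5 SD of library B-scores, and initial fluorescence ratio not above library mean plus 5 SD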;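 also: positive B-score marks a calcium rise read as TRPC4 activation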
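Incubation: 45 min room-temperature Fluo4 loading, 110 s read / System: HEK293 cells stably co-expressing mouse TRPC4beta and mu-opioid receptor / Signal: Fluo4 fluorescence, kinetic / Control set: buffer (low) and maximal DAMGO (high) / Measure: integrated baseline-normalised fluorescence ratio, converted to per-well B score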
An asterisk follows results filed as active; i = inactive. This is a sample that favours compounds with a hit; in the whole collection about 2.9% have one here.

SMILES	Kir21 block	TRPC4 block	TRPC6 inhibitor	TRPC4 PAM	TRPC6 act	TRPC4 act
CCN(CC)C(=S)SSC(=S)N(CC)CC	-4.5*	i	i	i	i	i
OCC1(CCc2ccccc2)CCN(Cc2cc(F)ccc2-n2cccn2)CC1	-3.2	i	i	i	i	82*
O=C(Nc1sc2c(c1C(=O)O)CCCCC2)c1cccnc1	0.06	i	i	i	i	i
Cc1ccc(OCc2ccoc2C(=O)O)cc1C	0.12	i	i	i	i	i
COc1ccc(C(OCC(O)CNCCc2ccccc2)c2ccc(OC)cc2)cc1 (configuration not stated)	-6.7*	i	i	i	i	i
COc1ccc(CNCc2cn(-c3cccc(F)c3)nc2-c2ccc(C)o2)cc1	-3	i	i	i	i	103*
O=C(NCCCN1CCOCC1)C1COc2ccccc2O1 (configuration not stated)	0.85	i	i	i	i	i
C=CCNC(=S)N(CC)c1cccc2ccccc12	-5.3*	i	i	i	i	i
CC(=O)NCCOc1cccc2ccccc12	0.93	i	i	i	i	i
Cc1cc(N2CCN(C)CC2)nc2ccc(NC(=O)CCC(=O)NCCC(C)C)cc12	0.21	i	i	i	i	i
CC(OC(=O)Cn1cnc2c1c(=O)n(C)c(=O)n2C)C(=O)Nc1ccc(Cl)cc1 (configuration not stated)	0.29	-8*	i	i	i	i
CCn1cc(C(=O)N2CCN(c3ccccn3)CC2)c(=O)c2cc(S(=O)(=O)N3CCC(C)CC3)ccc21	1.9	i	i	i	i	i
CC(C)(C)c1ccc(CN2C3=NCCCN3c3ccccc32)cc1	-3.9	i	i	i	i	i
Cc1sc2ccc3sccc3c2[n+]1C	0.62	i	-5.4*	i	i	i
CN(C)CCCOc1cccc(Cl)c1	0.12	i	i	32*	i	64*
CC1CC(C)CN(CCOc2ccccc2-c2ccccc2)C1 (configuration not stated)	-6.3*	i	i	i	i	i
COc1cc2c(ccc3cc(OC)c(OC)c(O)c32)cc1O	-1.6	i	i	i	i	i
COc1ccc(/C=N/Nc2cc(C)nc(-n3nc(C)cc3C)n2)cc1	-2.6	i	i	19*	i	i
CCc1cccc(OCCCCNCCO)c1	1.3	i	i	i	i	i
Cc1cccc(-c2n[nH]c(=S)n2Cc2ccccc2)c1	-2.1	i	i	i	i	i
COCCCN1C(=O)C(=O)/C(=C(/O)c2ccc(S(=O)(=O)N3CCOCC3)cc2)C1c1ccc(C(C)C)cc1 (configuration not stated)	0.96	i	i	i	i	i
CCCn1c(NC(=O)c2cccc(S(=O)(=O)N3CCCC3)c2)nc2ccccc21	0.14	-6*	i	43*	i	i
CCOC(=O)C(NCCc1ccc(F)cc1)(NC(=O)CC)C(F)(F)F (configuration not stated)	1.1	i	i	i	i	i
CC(C)CCNCC(O)CON=C1c2ccccc2-c2ccccc21 (configuration not stated)	-4.5*	i	i	i	i	66*
Cc1cccc(CSc2ccc3nnc(-c4cccs4)n3n2)c1	0.04	i	i	i	i	i
SMILES	Kir21 block	TRPC4 block	TRPC6 inhibitor	TRPC4 PAM	TRPC6 act	TRPC4 act
CC(COc1ccccc1)N1CCC(CO)(Cc2ccccc2)CC1 (configuration not stated)	-0.63	-9*	i	i	i	i
O=C(OCCCN1CCCC1)C1(c2ccccc2)CCCC1	-1.2	i	i	i	i	i
CCOc1cc(N2CCOCC2)c(OCC)cc1NC(=O)Cc1ccc(OC)c(OC)c1	-1.9	i	i	i	i	i
Cc1ccc(OC(=O)CCC(=O)Nc2ccc(S(=O)(=O)Nc3cc(C)on3)cc2)cc1	1.4	i	i	i	i	i
CC#CC(=O)N1CCC(Oc2cccc(C(=O)NCc3ccccn3)c2)CC1	1.5	i	i	i	i	i
Cc1ccccc1CC1(CO)CCCN(Cc2ccn[nH]2)C1 (configuration not stated)	-0.94	i	i	i	i	i
CCCCOc1cccc(OCC(=O)Nc2nc3ccccc3[nH]2)c1	0	i	i	i	i	i
COC(=O)c1sccc1NC(=O)c1ccc(C#N)cc1	-2.3	i	-5*	i	i	i
O=C(NC1CCCCC1)C(c1ccc(F)cc1)N(CCN1CCOCC1)C(=O)c1ccc(-c2ccccc2)[nH]1 (configuration not stated)	1.6	i	i	i	i	i
O=[N+]([O-])c1ccc2[nH]nc(-c3ccccc3)c2c1	3.6	-6*	i	i	i	i
Cc1sc(NC(=O)C2C3CCC(C3)C2C(=O)O)c(C(N)=O)c1-c1ccc(C(C)(C)C)cc1 (configuration not stated)	0.04	i	i	i	i	i
CCCN1CCN(C(=O)Cn2c(=O)oc3cc(S(=O)(=O)NCc4ccccc4)ccc32)CC1	-1.2	i	i	i	i	104*
c1ccc(CN2C3=NCCCN3c3ccccc32)cc1	-1.7	i	i	i	i	i
COc1cc(NC(=O)CCN2CCN(Cc3ccccc3)CC2)cc(OC)c1	-0.04	i	i	i	i	i
FC(F)Oc1ccc(-n2cc(-c3ccc(Cl)cc3)[n+]3c2CCCCC3)cc1	0.09	i	i	i	i	i
O=[N+]([O-])c1ccc(/C=N/n2c(-c3cccnc3)n[nH]c2=S)cc1	-1	i	i	i	i	i
CNC[C@H](CC1CCCCC1)NC[C@H](Cc1ccccc1)NCCC12CC3CC(CC(C3)C1)C2	-8.2*	i	i	i	i	152*
CC12CN3CC(C)(CN(C1)C3c1ccc(Cl)cc1Cl)C2O (configuration not stated)	-0.57	-6*	i	i	i	48*
CCc1ccccc1NC1=NCC(=O)N1Cc1ccc(OC)cc1	-4.9*	i	i	i	i	i
